This is a sample that favours compounds with a hit; in the whole collection about 2.6% have one here.
TDP2 absorb: TDP2 (human) inhibition, absorbance primary screen. 370,000 tested, 0.34% active. AID 720702. O95551. inhibition, % at 12.8 µM. recombinant TDP2, T5PNP hydrolysis, p-nitrophenol absorbance 415 nm;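 active means inhibition above the mean of all tested compounds plus 3 SD, set per campaign, cut at about 25% in these data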;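 further: 0% = DMSO with enzyme and 100% = buffer with substrate but no TDP2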
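System – recombinant human TDP2 · Amount – 120 nM TDP2 per well · Buffer or medium – Mg2+-containing Tris-HCl buffer, pH 7.5 · Reagent – T5PNP substrate, 5 mM · Dosing – 12.8 µM single point, 1% DMSO · Incubation – 2 h at 37 °C · Measured by – epi absorbance · Read-out basis – percent inhibition · Benchmarks – high control without enzyme, low control DMSO plus TDP2 · Repeats – singlicate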
PAD4 FP inh: inhibitors of human PAD4 | inhibition, % at 6.36 µM | recombinant PAD4, RCA probe fluorescence polarization | Q9UM07 | AID 485272 | 330,000 tested, 0.41% active;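 active means percent inhibition above a cutoff equal to the mean of all tested compounds plus 3 SD, cut at about 15% in these data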;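 further: 0% = PAD4 with RCA probe and DMSO and 100% = probe without PAD4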
PRMT1 FP inh: inhibitors of human PRMT1; inhibition, % at 2.79 µM; AID 652257; 370,000 tested, 1.3% active; recombinant PRMT1, activity-based probe fluorescence polarization;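 active means inhibition above about 21% made by adding two undisclosed values, limit read from the data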
GSTO1 counter: GSTO1 inhibition, counter-screen for RBBP9 inhibitors | P78417 | recombinant GSTO1, activity-based probe fluorescence polarization | inhibition, % at 5.96 µM | 300,000 tested, 1.1% active | AID 1974;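 active means inhibition above the campaign mean inhibition plus 3 SD, cut at about 35% in these data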;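 further: 0% = GSTO1-1 with DMSO and 100% = wells lacking GSTO1-1 enzyme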
Target sequence (P78417 whole entry, looked up): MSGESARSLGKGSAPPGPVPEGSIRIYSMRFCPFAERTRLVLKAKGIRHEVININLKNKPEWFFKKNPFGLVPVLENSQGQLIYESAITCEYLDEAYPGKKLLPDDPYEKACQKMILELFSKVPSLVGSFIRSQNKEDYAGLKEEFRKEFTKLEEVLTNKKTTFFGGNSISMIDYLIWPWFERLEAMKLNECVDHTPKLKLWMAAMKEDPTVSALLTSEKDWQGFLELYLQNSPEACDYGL
Apaf1 inhib: inhibitors of human Apaf-1 apoptosome | O14727 | reconstituted apoptosome caspase-3 activity, DEVD-Rh110 fluorescence | inhibition, % at 20 µM | 330,000 tested, 0.71% active; active means inhibition of at least 40% at 20 µM;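 further: plate controls were DMSO wells for no effect and DEVD-CHO caspase inhibitor wells for full effect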
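Material: biochemical Apaf-1 apoptosome reconstitution. Medium: Hepes buffer, pH 7.5. Also added: cytochrome c activation, bis-DEVD rhodamine 110 substrate. Timing: 30 min compound preincubation, 50 min activation, room temperature. Measured by: rhodamine 110 fluorescence at Ex 480/Em 540 nm.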
Apaf-1 inh conf: Apaf-1 inhibition, single-dose confirmed; inhibition, % at 20 µM; 1,800 tested, 25% active; reconstituted apoptosome, caspase-3 DEVD-Rh110 fluorescence; shares compounds with Apaf1 inhib;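 active means mean inhibition of at least 40% at 20 µM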;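 further: plate controls were DMSO wells for no effect and DEVD-CHO caspase inhibitor control wells for full effect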
Rh110 interf inh: counter-screen for Apaf-1 inhibitors: fluorescence interference; AID 504615; Rh110 fluorescence interference, quenched caspase reaction; activation (fluorescence interference), % at 20 µM; shares compounds with Apaf1 inhib; 1,800 tested, under 10 active;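 active means signal rise of 40% or more at 20 µM, treated as a fluorescence artifact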
Starred values were filed as active, the others as inactive.

Fc1ccc(N2CCN(c3nc(CN4CCOCC4)nc4scc(-c5ccccc5)c34)CC2)cc1 was read as TDP2 absorb 3.2, PAD4 FP inh 1.0, PRMT1 FP inh 5.7, GSTO1 counter 0.3, Apaf1 inhib 41.4*, Apaf-1 inh conf 17.1 and Rh110 interf inh 4.0.
Screening COc1ccc2sc(-c3ccccc3OC)c(-c3ccc(OCCN(C)C)cc3)c2c1 returned TDP2 absorb -3.2, PAD4 FP inh -2.5, PRMT1 FP inh 1.4, Apaf1 inhib 65.0*, Apaf-1 inh conf 17.6 and Rh110 interf inh 13.1.
For CCCCS(=O)(=O)N1C2=NC3=C(C(=O)N(CCOC)C3=O)C3N(C)c4ccccc4[C@]23C[C@H]1CO (stereo partly specified) the results were TDP2 absorb 6.8 and PRMT1 FP inh 2.2.
Screening COC(=O)c1ccc2nc(-c3ccc(C)cc3)c(CC(C)(C)C)n2c1 returned TDP2 absorb -5.1 and PRMT1 FP inh -1.9.
For COc1ccc(N2CCN(Cc3nc4scc(-c5ccccc5)c4c(=O)[nH]3)CC2)cc1 the results were TDP2 absorb -5.0, PAD4 FP inh -3.7, PRMT1 FP inh -1.5, GSTO1 counter 2.2, Apaf1 inhib 44.2*, Apaf-1 inh conf -0.4 and Rh110 interf inh 6.2.
Screening O=C1CCC(C(=O)N2CCCC(N3CCN(c4cccc(C(F)(F)F)c4)CC3)C2)=NN1 (stereo unspecified) returned TDP2 absorb 12.2, PAD4 FP inh -3.9, PRMT1 FP inh 1.4, GSTO1 counter -6.6 and Apaf1 inhib -1.4.
Screening COc1ccccc1CCn1cnc(-c2ccc(F)cc2)c1C(C)C returned TDP2 absorb 3.8 and PRMT1 FP inh -2.8.
Screening O=S(=O)(c1ccccc1)N1CCCCC1CCc1ccccc1 (stereo unspecified) returned TDP2 absorb 1.4 and PRMT1 FP inh -1.0.
`CCOC(=O)N1CCN(S(=O)(=O)c2ccc(C(=O)N(CCCN(C)C)c3nc4ccc(CC)cc4s3)cc2)CC1` gave TDP2 absorb -14.6, PAD4 FP inh 2.9, PRMT1 FP inh -4.0, GSTO1 counter 8.2, Apaf1 inhib 54.8*, Apaf-1 inh conf 7.4 and Rh110 interf inh 3.1.
